One molecule from ChEMBL document CHEMBL3259714, “Pyrazolo[4,3-e][1,2,4]triazine sulfonamides as carbonic anhydrase inhibitors with antitumor activity” (Bioorg Med Chem, 2014) can be followed below.

One assay addresses Carbonic anhydrase 12 (Homo sapiens, UniProt O43570). The assay can be described thus: Inhibition of human carbonic anhydrase 12-mediated CO2 hydration preincubated for 15 mins by stopped-flow assay.
Assay [1] relates to MDA-MB-231. The assay can be described thus: Inhibition of collagen synthesis in human MDA-MB-231 cells assessed as 5-[3H]-proline incorporation into proteins susceptible to action of bacterial collagenase after 24 hrs. The class given is functional, cell-based. The essentials: (§1)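 Cells labelled 24 h in growth medium with 5-[³H]proline (5 μCi/mL, 28 Ci/mmol) at a range of compound concentrations. Collagen share of incorporated label found by digesting proteins with purified Clostridium histolyticum collagenase (Peterkofsky method). Cell and medium fractions combined. IC50 is the mean ± S.D. of three independent experiments run in duplicate.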

The target in the next assay is Carbonic anhydrase 1 (Homo sapiens, UniProt P00915). The assay is described as follows: Inhibition of human carbonic anhydrase 1-mediated CO2 hydration preincubated for 15 mins by stopped-flow assay.
Carbonic anhydrase 1, sequence (P00915 whole entry): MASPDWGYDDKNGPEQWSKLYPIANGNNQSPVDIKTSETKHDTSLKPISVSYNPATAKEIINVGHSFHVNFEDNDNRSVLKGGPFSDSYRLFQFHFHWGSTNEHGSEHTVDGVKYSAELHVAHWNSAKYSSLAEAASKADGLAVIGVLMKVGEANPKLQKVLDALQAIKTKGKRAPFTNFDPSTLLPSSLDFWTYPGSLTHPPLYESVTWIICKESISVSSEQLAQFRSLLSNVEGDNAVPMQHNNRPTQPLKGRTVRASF
A further assay addresses Carbonic anhydrase 2 (Homo sapiens, UniProt P00918). The assay is described as follows: Inhibition of human carbonic anhydrase 2-mediated CO2 hydration preincubated for 15 mins by stopped-flow assay.
Assay [2] deals with MCF7. The assay is described as follows: Inhibition of collagen synthesis in human MCF7 cells assessed as 5-[3H]-proline incorporation into proteins susceptible to action of bacterial collagenase after 24 hrs. It is filed as functional, cell-based. In outline:
as §1

Assay [3] relates to MCF7. The assay can be described thus: Cytostatic activity against human MCF7 cells assessed as inhibition of DNA synthesis after 24 hrs by [3H]thymidine incorporation assay. It is filed as functional, cell-based. In outline: (§2)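 Cells kept in DMEM with 10% FBS and penicillin/streptomycin at 37 °C. Seeded in 6-well plates and grown to about 80% confluency, in DMEM without phenol red with 10% CPSR1. Exposed to a range of concentrations plus 0.5 μCi [³H]-thymidine for 24 h at 37 °C. Cells trypsinized and washed with cold PBS until wash dpm matched the reagent control. Uptake counted by liquid scintillation as dpm/well. IC50 is mean ± S.D. of four independent experiments.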
In general terms: Uptake of a labelled nucleoside into DNA is a usual measure of proliferation.

Assay [4] relates to MDA-MB-231. The assay is described as follows: Cytostatic activity against human MDA-MB-231 cells assessed as inhibition of DNA synthesis after 24 hrs by [3H]thymidine incorporation assay. It is filed as functional, cell-based. The essentials:
as §2

The target in the next assay is Carbonic anhydrase 9 (Homo sapiens, UniProt Q16790). The assay can be described thus: Inhibition of human carbonic anhydrase 9-mediated CO2 hydration preincubated for 15 mins by stopped-flow assay.

Carbonic anhydrase 12, sequence (O43570 whole entry): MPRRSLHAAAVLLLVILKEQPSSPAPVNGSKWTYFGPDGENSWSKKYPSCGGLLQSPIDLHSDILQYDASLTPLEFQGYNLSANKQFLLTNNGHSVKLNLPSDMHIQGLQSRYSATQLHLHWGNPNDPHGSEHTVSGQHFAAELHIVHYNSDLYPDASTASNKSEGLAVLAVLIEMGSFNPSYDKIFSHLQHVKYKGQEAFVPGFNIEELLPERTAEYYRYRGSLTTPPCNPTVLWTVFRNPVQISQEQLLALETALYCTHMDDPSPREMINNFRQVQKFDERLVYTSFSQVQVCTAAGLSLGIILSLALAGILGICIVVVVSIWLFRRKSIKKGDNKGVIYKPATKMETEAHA

On to `Cc1nn(C)c2nnc(Nc3ccc(S(=O)(=O)NCCO)cc3)nc12`, for which the Ki is 7.5 nM at Carbonic anhydrase 12, greater than 50000 nM at Carbonic anhydrase 1, 772 nM at Carbonic anhydrase 2 and 26.5 nM on Carbonic anhydrase 9. In addition, the IC50 in the assay on MDA-MB-231 [1] and with MCF7 [2] was greater than 200000 nM each time. Besides, the inhibition entry in the assay with MCF7 [3] and with MDA-MB-231 [4] was “Dose-dependent effect” in each case.

In general, Ki refers to a dissociation constant, usually derived from enzyme kinetics or from competition with a known ligand. Low values mean a stronger hold on the target, high ones a looser hold on the target. In general, IC50 refers to the midpoint of a concentration-inhibition curve.
